MEKK2 WT-MEK5: modulators of MEK5 binding to wildtype MEKK2, primary screen, biochemical, multiplex bead flow cytometry, Alexa488-MEK5; Alexa488-MEK5 binding to MEKK2 WT; actives lie on both sides; binding response (% of control), % at 10 µM; Mitogen-activated protein kinase kinase kinase 2 (Homo sapiens), Q9Y2U5; 290,000 tested, 1.1% active; in the data active = binding response below about 67% or above about 130%
UBC13 polyUb: UBC13 polyubiquitin chain formation inhibitors, primary screen, biochemical, TR-FRET, uHTS. Ubiquitin-conjugating enzyme E2 N (Homo sapiens), P61088. 330,000 tested, 0.47% active. AID 485273, 2010. inhibition, % at 20 µM; in the data active = inhibition above about 45%, passing the limit was not always enough
MEKK3 PB1 HTS: modulators of MEKK3-MEK5 PB1 binding, primary screen, biochemical, wildtype MEKK3, multiplex bead flow cytometry, Alexa488-MEK5. bead-based flow cytometry, Alexa488-MEK5 binding to MEKK3; actives lie on both sides; 0 = blocked by unlabeled MEK5, 100 = vehicle. 290,000 tested, 1.4% active. Mitogen-activated protein kinase kinase kinase 3 (Homo sapiens), Q99759. AID 1529, 2009. binding response (% of control), % at 10 µM;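 active = binding response more than 3 SD above or below the average of its plate-row segment, actives on both sides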;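 note: Alexa488 bead fluorescence after subtracting the streptavidin-only scavenger bead signal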
DSG3 Ab inh: inhibitors of pemphigus antibody binding to DSG3, primary screen, biochemical, bead-based, flow cytometry, scFv-GFP; DSG3-coupled beads, scFv-anti-DSG3-GFP binding; hits give low values; binding (percent of control), % at 10 µM; 310,000 tested, 0.48% active; AID 588358, 2011;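 active = binding more than 3 SD below its plate's average and above zero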;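 note: hits lower antibody fragment binding to DSG3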
Apaf1 inhib: inhibitors of human Apaf-1 apoptosome, primary screen, biochemical, DEVD-Rh110 fluorescence, uHTS; inhibition, % at 20 µM; reconstituted apoptosome caspase-3 activity; Apoptotic protease-activating factor 1 (Homo sapiens), O14727; 330,000 tested, 0.71% active; active = inhibition of at least 40% at 20 µM;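 note: plate controls were DMSO wells for no effect and DEVD-CHO caspase inhibitor wells for full effect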
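Medium: Hepes buffer, pH 7.5 / System: biochemical Apaf-1 apoptosome reconstitution / Measured by: Rh110 fluorescence, excitation 480 nm, emission 540 nm / Times: compound with Apaf-1, dATP, procaspase-3 30 min, then 50 min reaction, room temperature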
MEKK2mut PB1 HTS: MEK5 binding signal on mutant MEKK2 PB1, primary screen, biochemical, multiplex bead flow cytometry, Alexa488-MEK5; Alexa488-MEK5 binding to MEKK2 mutant; 290,000 tested, 0.35% active; percent response, % at 10 µM; AID 1530, 2009; in the data active = percent response above about 24%, passing the limit was not always enough
MEKK2wt confirm: modulators of MEK5 binding to wildtype MEKK2, confirmation, biochemical, single concentration, multiplex bead flow cytometry. shares compounds with MEKK3 PB1 HTS. Alexa488-MEK5 binding to MEKK2 WT; actives lie on both sides. binding response (% of control), % at 10 µM. 5,900 tested, 2.4% active. AID 1892, 2009; in the data active = binding response below about 16% or above about 210%; inactive = in between
MEKK2mut-MEK5: mutant MEKK2 PB1-MEK5 binding signal retest – biochemical, single concentration, multiplex bead flow cytometry, confirmation. shares compounds with MEKK3 PB1 HTS. AID 1893, 2009. Alexa488-MEK5 binding to MEKK2 mutant. percent response, % at 10 µM. 5,900 tested, 2% active; in the data active = percent response mostly above about 71%, no sharp cut-off; inactive = mostly below about 38%;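 note: higher means compound restores mutant binding toward wildtype level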
MEKK3-MEK5 inh: MEKK3 wild-type PB1 binding to MEK5, inhibitors, confirmation, biochemical, bead multiplex flow cytometry, single concentration, wildtype | 5,900 tested, 1.8% active | Alexa488-MEK5 binding to MEKK3; hits give low values | binding response (% of control), % at 10 µM | shares compounds with MEKK3 PB1 HTS;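 active = binding response below 72% of control, or above a set upper limit, though filed actives all read lower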;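 note: 100% = DMSO only wells and 0% = binding blocked by excess unlabeled MEK5; lower values mean stronger disruption of MEK5 binding to MEKK3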
An asterisk follows results filed as active; · = no result shown; ! = a repeat was not active; [ ] = dose if it differs, or a comment. Most compounds without a hit are left out; they make up all but 3.2% or so of the library.

SMILES	MEKK2 WT-MEK5	UBC13 polyUb	MEKK3 PB1 HTS	DSG3 Ab inh	Apaf1 inhib	MEKK2mut PB1 HTS	MEKK2wt confirm	MEKK2mut-MEK5	MEKK3-MEK5 inh
O=C(Cn1nnc(-c2cccs2)n1)NNC(=O)c1ccccc1Cl	112.0	-2.2	128.0*	112.7	-19.8	24.0	101.0	1.0	100.0
Cc1c(N=C2SCC(=O)N2/N=C/c2ccccc2)c(=O)n(-c2ccccc2)n1C	102.0	-12.1	129.0*	97.1	0.2	0.0	97.0	0.0	100.0
CCCCc1ccc(S(=O)(=O)Nc2ccc(C)c(NS(C)(=O)=O)c2)cc1	113.0	-7.2	137.0*	95.6	-11.6	29.0	100.0	1.0	101.0
COc1cc(C(=O)OCC(=O)N2CCC(Cc3ccccc3)CC2)cc(OC)c1OC	·	5.4	·	100.8	14.6	·	·	·	·
O=C(Nc1ccccc1)Nc1cccc2ccccc12	73.0	20.0	71.0	90.7	-19.5	-11.0	·	·	·
Nc1c(C(=O)N2CCCC2)sc2nc(-c3ccccc3)ccc12	97.0	12.3	102.0	97.6	-0.7	-2.0	·	·	·
CC1=Nc2ccccc2/C1=C/c1c(N)n2c(S(=O)(=O)C(C)C)nsc2nc1=O	78.0	-6.0	86.0	94.1	11.4	-18.0	·	·	·
CCN(CC)c1nc2ccccc2c(N)c1-c1ccccc1	123.0	1.6	114.0	99.7	-3.9	26.0*	106.0	0.0	99.0
O=C(/C=C\c1ccccc1OC(=O)c1ccccc1F)c1cc2ccccc2o1	103.0	6.7	135.0*	89.1	3.3	0.0	105.0	0.0	109.0
COc1ccc(C(=O)Nc2ccc(-c3n[nH]c(=S)o3)cc2)cc1	101.0	1.0	100.0	103.0	12.9	-5.0	·	·	·
O=C(C[n+]1ccc(-c2cc(C(=O)Nc3cccc(C(F)(F)F)c3)c3ccccc3n2)cc1)c1cccc([N+](=O)[O-])c1	158.0*	-89.4	94.0	124.2	9.6	46.0	176.0	99.0*	95.0
CC1=CC2C(C(O)CC3(C)C2CC(C)C32OCOC23COCO3)C2(C)C/C(=C\O)C(=O)C=C12 (stereo unspecified)	·	·	·	91.8	·	·	·	·	·
COc1ccc(CCN2C(=O)C(Oc3ccccc3C)C2c2ccc3c(c2)OCO3)cc1 (stereo unspecified)	109.0	-8.9	156.0*	77.9	17.9	1.0	93.0	-10.0	98.0
O=C(O)C1Nc2c(cccc2C(F)(F)F)C2C=CCC12 (stereo unspecified)	96.0	·	99.0	·	·	-4.0	·	·	·
c1ccc(C(c2ccccc2)N2CCN(Cc3nc(-c4cnccn4)no3)CC2)cc1	96.0	-5.4	92.0	94.9	-15.3	-12.0	·	·	·
CCC(C)NC(=O)CN(c1cc(Cl)ccc1OC)S(C)(=O)=O (stereo unspecified)	114.0	13.9	140.0*	120.6	-5.7	1.0	99.0	-6.0	99.0
COc1cc(CCCN2C(N)=NC[C@@H]2c2ccccc2)cc(OC)c1OC	113.0	-2.5	109.0	101.3	-0.2	7.0	·	·	·
CC1=NN(c2ccccc2)C(=O)C1N=Nc1cccc(O)c1 (stereo unspecified)	93.0	-40.3	94.0	113.1	2.4	-1.0	·	·	·
Cc1nc(C(=O)O)cc([N+](=O)[O-])c1C	·	·	·	108.8	·	·	·	·	·
Cc1ccc(OCCC(=O)Nc2ccc(F)c(Cl)c2)cc1	223.0*	-3.6	117.0	·	1.9	31.0	103.0	14.0	102.0
COc1cc2nc(N3CCN(C(=O)C4COc5ccccc5O4)CC3)nc(N)c2cc1OC (stereo unspecified)	150.0*!	27.3	116.0	115.8	4.3	15.0	146.0	27.0	111.0
CCSc1nnc(NC(=O)C2Cc3ccccc3CN2S(=O)(=O)CC)s1 (stereo unspecified)	16.0*[inhibitor]	-22.5	12.0*[inhibitor]	101.5	10.3	-1.0	99.0	2.0	104.0
COc1cc(OC)c(OC)cc1CNC(=O)CCN1C(=O)c2cccc([N+](=O)[O-])c2C1=O	100.0	-5.7	99.0	102.8	-3.4	-3.0	·	·	·
CCC1=C([N+](=O)[O-])C(c2ccc3c(c2)OCO3)NC(=O)N1 (stereo unspecified)	95.0	-13.0	92.0	98.6	14.7	1.0	·	·	·
CN(C)CCCN(C(=O)c1ccc2c(c1)CCCC2)c1nc2cc3c(cc2s1)OCO3	154.0*	37.4	103.0	103.5	19.7	23.0	145.0	25.0	106.0
SMILES	MEKK2 WT-MEK5	UBC13 polyUb	MEKK3 PB1 HTS	DSG3 Ab inh	Apaf1 inhib	MEKK2mut PB1 HTS	MEKK2wt confirm	MEKK2mut-MEK5	MEKK3-MEK5 inh
CC(C)OP(=O)(c1ccccc1)c1ccccc1	109.0	10.0	153.0*	117.5	1.2	0.0	115.0	8.0	105.0
COC(=O)CSc1ncnc2c1sc1nc(N3CCOCC3)c3c(c12)CCCC3	95.0	0.0	93.0	·	33.2	0.0	·	·	·
O=C(N/N=C/c1cc(Br)ccc1O)C(=O)Nc1ccccc1OC(F)(F)C(F)F	104.0	·	103.0	106.9	·	2.0	·	·	·
Cc1cccc(C2c3[nH]c4ccccc4c3CCN2C(=O)c2cn(C)c3ccccc3c2=O)n1 (stereo unspecified)	46.0*[inhibitor]	-6.1	87.0	85.5	5.5	-14.0	97.0	-2.0	102.0
CCCn1c(C)cc(C(=O)CSc2nc3nc(C)cc(C)n3n2)c1C	104.0	-0.1	135.0*	86.0	-2.5	1.0	105.0	4.0	99.0
Brc1ccccc1OCCOCCOc1cccc2cccnc12	95.0	-1.9	96.0	100.5	12.5	-4.0	·	·	·
